In ChEMBL document CHEMBL1128517, “Unusual single-stranded polyribonucleotides as potent anti-HIV agents” (J Med Chem, 1995):
pIC50: −log10 of the molar value.

Tests used:
[1] = tested on: CEM-SS; assay: Inhibitory activity against the cytopathic effect of HIV-1 RFstrain in CEM-SS cells; type: functional, cell-based; conditions: Homo sapiens
Summary of the method: (§1)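 XTT cytoprotection assay. CEM-SS cells were seeded at 5×10^3 per well and infected at a multiplicity that gave complete killing of virus control wells by day 6. Isolates were pretitered to equivalent infection. Serial half-log dilutions of compound were tested in triplicate. After 6 days at 37 °C, XTT (1 mg/mL) with phenazine methosulfate (6.12 µg/mL) was added for 4 h and read at 450 nm. Concentrations in µM were based on estimated number-average molecular weights.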

[2] = tested on: CEM-SS; assay: Inhibitory activity against the cytopathic effect of HIV-2 A17 (pyridinone-res) strain in CEM-SS cells; type: functional, cell-based; conditions: Homo sapiens; summary of the method: as §1
[3] = tested on: CEM-SS; assay: Inhibitory activity against the cytopathic effect of HIV-2 G910-6(AZT-res) strain in CEM-SS cells; type: functional, cell-based; conditions: Homo sapiens; summary of the method: as §1
[4] = tested on: CEM-SS; assay: Inhibitory activity against the cytopathic effect of HIV-2 MS strain in CEM-SS cells; type: functional, cell-based; conditions: Homo sapiens; summary of the method: as §1
[5] = tested on: CEM-SS; assay: Inhibitory activity against the cytopathic effect of HIV-2 ROD strain in CEM-SS cells; type: functional, cell-based; conditions: Homo sapiens; summary of the method: as §1
[6] = tested on: CEM-SS; assay: Inhibitory activity against the HIV-1-induced cytopathic effect in CEM-SS cell line; type: functional, cell-based; conditions: Homo sapiens; summary of the method: as §1
[7] = tested on: CEM-SS; assay: Inhibitory activity against the cytopathic effect of HIV-1 IIIB strain in CEM-SS cells; type: functional, cell-based; conditions: Homo sapiens; summary of the method: as §1
[8] = species: Homo sapiens; assay: Inhibitory activity against the HIV-1-induced cytopathic effect in Macrophage; type: functional, organism-based
Summary of the method: (§2)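 Fresh human peripheral blood lymphocytes and macrophages were isolated by Ficoll-Hypaque centrifugation. They were infected with clinical HIV-1 isolates cultured from patient peripheral blood lymphocytes, then treated with the polymers. Inhibition of HIV replication was reported as IC50.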

[9] = tested on: MT2; assay: Inhibitory activity against the HIV-1-induced cytopathic effect in MT-2 cell line; type: functional, cell-based; conditions: Homo sapiens
[10] = species: Homo sapiens; assay: Inhibitory activity against the HIV-1-induced cytopathic effect in fresh human peripheral blood lymphocytes; type: functional, organism-based; summary of the method: as §2
[11] = tested on: CEM-SS; assay: Inhibitory activity against the cytopathic effect of HIV-1 LAV strain in CEM-SS cells; type: functional, cell-based; conditions: Homo sapiens; summary of the method: as §1
[12] = species: Homo sapiens; assay: Inhibitory activity against the HIV-1-induced cytopathic effect in human peripheral blood lymphocytes; type: functional, organism-based; summary of the method: as §2

Row | Structure (SMILES) | pIC50 [1] | pIC50 [2] | pIC50 [3] | pIC50 [4] | pIC50 [5] | pIC50 [6] | pIC50 [7] | pIC50 [8] | pIC50 [9] | pIC50 [10] | pIC50 [11] | pIC50 [12]
1 | Cc1cn([C@H]2C[C@H](N=[N+]=[N-])[C@@H](CO)O2)c(=O)[nH]c1=O [ZIDOVUDINE] | 7.52 | 8.30 | < 6.00 | 7.52 | 8.30 | 8.70 | 8.70 | 6.40 | 8.22 | 7.70 | 8.40 | 
2 | Cn1c(N)nc2c(ncn2[C@@H]2O[C@H](CO)[C@@H](OP(=O)(O)O)[C@H]2O)c1=S | 7.30 | 7.10 | 7.70 | 7.52 | 7.52 | 8.00 | 8.00 | 8.70 | 6.80 |  | 7.52 | 7.52
3 | Cn1cnc2c(ncn2C2O[C@H](COP(=O)(O)O)[C@@H](O)[C@H]2O)c1=S (stereo partly drawn) | 6.77 | 6.22 | 7.00 | 6.85 | 6.60 | 7.10 | 7.10 | 6.82 | 6.10 | 7.52 | 7.40 | 
